Assay results published in ChEMBL document CHEMBL1817640, “Synthesis, trypanocidal activity and molecular modeling studies of 2-alkylaminomethylquinoline derivatives” (Eur J Med Chem, 2011).
Active and inactive are the calls of the source. The rule behind the calls is not given here.

Key:
Trypanosoma cruzi [1] = assay: Trypanocidal activity against epimastigote form of Trypanosoma cruzi assessed as [3H]thymidine uptake after 72 hrs by liquid scintillation counter; type: functional, organism-based
Outline: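 RA-strain epimastigotes grown in biphasic medium at 26 °C, adjusted to 1.5 × 10⁶/mL. Cultured 72 h with compound at 100, 50, 10, 5, 1 and 0.5 (final). Benznidazole 5–20 as positive control. Growth measured by [³H]thymidine uptake. % inhibition = 100 − (cpm treated/cpm untreated × 100); IC50 estimated from this.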

Trypanosoma cruzi [2] = assay: Trypanocidal activity against bloodstream trypomastigote form of Trypanosoma cruzi after 24 hrs; type: functional, organism-based
Outline: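 Trypomastigotes were taken by cardiac puncture from infected CF1 mice at peak parasitemia (day 15). Blood was diluted in complete RPMI to 1.5 × 10⁶ parasites/mL and seeded in duplicate with compound at 0.5–100 final concentration; benznidazole served as control drug. After 24 h incubation at 4 °C, surviving parasites were counted in a Neubauer chamber.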

Trypanosoma cruzi [3] = assay: Trypanocidal activity against intracellular amastigotes form of Trypanosoma cruzi expressing beta-galactosidase infected in mouse J774 cells on day 7; type: functional, organism-based; conditions: J774, 168 h
Outline: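 Host cells infected with β-galactosidase-expressing trypomastigotes at a 10:1 parasite:cell ratio. After 24 h, washed twice with PBS, then compound added at 0.5–100 in phenol-red-free complete RPMI, duplicates. Uninfected and infected controls included. Developed with CPRG (100 final) plus 1% Nonidet P-40 for 4–6 h at 37 °C, read at A570. % inhibition relative to untreated infected cells; IC50 estimated.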

[4] = Cytotoxicity against african green monkey COS7 cells after 24 hrs by MTT assay; type: cell-based; conditions: chlorocebus aethiops, COS-7 cells
[5] = Selectivity index, ratio of CC50 for african green monkey COS7 cells to IC50 for bloodstream trypomastigote form of Trypanosoma cruzi; type: functional, COS-7
Outline: (§1)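 SI = CC50 divided by the IC50 against trypomastigotes or amastigotes, respectively.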

[6] = Selectivity index, ratio of CC50 for african green monkey COS7 cells to IC50 for intracellular amastigotes form of Trypanosoma cruzi; type: functional, COS-7; outline: as §1
Trypanosoma cruzi [7] = assay: Antitrypanosomal activity against bloodstream trypomastigote form of Trypanosoma cruzi RA infected in C3H/HeN mouse assessed as reduction in parasites at 1 mg/kg administered 5 days after infection for 10 consecutive days relative to untreated control; type: functional
Trypanosoma cruzi [8] = assay: Antitrypanosomal activity against bloodstream trypomastigote form of Trypanosoma cruzi RA infected in C3H/HeN mouse assessed as decrease in parasitemia at 1 mg/kg administered 5 days after infection for 10 consecutive days measured on day 14 relative to untreated control; type: functional, organism-based; parameters: dose 1 mg/kg

CCOC(=O)c1c(CN(C)Cc2ccccc2)nc2ccc(Cl)cc2c1-c1ccccc1
IC50 (Trypanosoma cruzi [1]): 9.7 µM | IC50 (Trypanosoma cruzi [2]): 128 µM | IC50 (Trypanosoma cruzi [3]): 61 µM | CC50 at 24 h [4]: 315 µM | Ratio CC50/IC50 [5]: 2.5 | Ratio CC50/IC50 [6]: 5.2

CCOC(=O)c1c(CN2CCCCC2)nc2ccc(Cl)cc2c1-c1ccccc1
IC50 (Trypanosoma cruzi [1]): 8.2 µM | IC50 (Trypanosoma cruzi [2]): 51.3 µM | IC50 (Trypanosoma cruzi [3]): 37.9 µM | CC50 at 24 h [4]: 311 µM | Ratio CC50/IC50 [5]: 6.05 | Ratio CC50/IC50 [6]: 8.2

CC(=O)NCCCCCCNCc1nc2ccc(Cl)cc2c(-c2ccccc2)c1C(=O)O
IC50 (Trypanosoma cruzi [1]): 3.4 µM | IC50 (Trypanosoma cruzi [2]): 3.1 µM | IC50 (Trypanosoma cruzi [3]): 12.8 µM | CC50 at 24 h [4]: 771 µM | Ratio CC50/IC50 [5]: 248.7 | Ratio CC50/IC50 [6]: 60.2 | fold change (FC) (Trypanosoma cruzi [7]): 3 | Activity (Trypanosoma cruzi [8]): Active

CC(O)CNCc1nc2ccc(Cl)cc2c(-c2ccccc2)c1C(=O)O (stereo not drawn)
IC50 (Trypanosoma cruzi [1]): 50.4 µM

CCOC(=O)c1c(CN2CCOCC2)nc2ccc(Cl)cc2c1-c1ccccc1
IC50 (Trypanosoma cruzi [1]): 85.3 µM

CCOC(=O)c1c(CCl)nc2ccc(Cl)cc2c1-c1ccccc1
IC50 (Trypanosoma cruzi [1]): 31.4 µM

O=C(Cn1ccnc1[N+](=O)[O-])NCc1ccccc1 [BENZNIDAZOLE]
IC50 (Trypanosoma cruzi [1]): 5.8 µM | IC50 (Trypanosoma cruzi [2]): 34.1 µM | IC50 (Trypanosoma cruzi [3]): 3.6 µM | CC50 at 24 h [4]: 706 µM | Ratio CC50/IC50 [5]: 20.7 | Ratio CC50/IC50 [6]: 196.1

CCOC(=O)c1c(CN2CCN(C)CC2)nc2ccc(Cl)cc2c1-c1ccccc1
IC50 (Trypanosoma cruzi [1]): 11.8 µM | IC50 (Trypanosoma cruzi [2]): 6.4 µM | IC50 (Trypanosoma cruzi [3]): 10.4 µM | CC50 at 24 h [4]: 35.9 µM | Ratio CC50/IC50 [5]: 5.6 | Ratio CC50/IC50 [6]: 3.5

CCOC(=O)c1c(CN2CCCC2)nc2ccc(Cl)cc2c1-c1ccccc1
IC50 (Trypanosoma cruzi [1]): 10 µM | IC50 (Trypanosoma cruzi [2]): 62.4 µM | IC50 (Trypanosoma cruzi [3]): 40.3 µM | CC50 at 24 h [4]: 490 µM | Ratio CC50/IC50 [5]: 7.8 | Ratio CC50/IC50 [6]: 12.1

CCOC(=O)c1c(CN(CC)CC)nc2ccc(Cl)cc2c1-c1ccccc1
IC50 (Trypanosoma cruzi [1]): 11.6 µM | IC50 (Trypanosoma cruzi [2]): 42.6 µM | IC50 (Trypanosoma cruzi [3]): 33 µM | CC50 at 24 h [4]: 480 µM | Ratio CC50/IC50 [5]: 11.3 | Ratio CC50/IC50 [6]: 14.5

CC(C)NCc1nc2ccc(Cl)cc2c(-c2ccccc2)c1C(=O)O
IC50 (Trypanosoma cruzi [1]): 89.6 µM
